Measured values from different studies.
Protocols differ between the studies behind these lines.
ABL1 E255K phosphorylated: Tyrosine-protein kinase ABL1, phosphorylated (ABL1, Homo sapiens, UniProt P00519, E255K)
ABL1 Q252H phosphorylated: Tyrosine-protein kinase ABL1, phosphorylated (ABL1, Homo sapiens, UniProt P00519, Q252H)
ABL1 F317I non-phosphorylated: Tyrosine-protein kinase ABL1, non-phosphorylated (ABL1, Homo sapiens, UniProt P00519, F317I)
ABL1 Q252H non-phosphorylated: Tyrosine-protein kinase ABL1, non-phosphorylated (ABL1, Homo sapiens, UniProt P00519, Q252H)
ABL1 non-phosphorylated: Tyrosine-protein kinase ABL1, non-phosphorylated (ABL1, Homo sapiens, UniProt P00519)
ABL1 Q252H: Tyrosine-protein kinase ABL1 (ABL1, Homo sapiens, UniProt P00519, Q252H)
ABL1 T315I: Tyrosine-protein kinase ABL1 (ABL1, Homo sapiens, UniProt P00519, T315I)

O=C(NCCCN1CCOCC1)c1ccc(Nc2ncc(Cl)c(-c3ccc(Cl)s3)n2)cc1
remaining binding (ABL1 E255K phosphorylated; binding; competition with immobilised ligand; 1 µM): 37%

COc1ncc2cc3ccccc3nc2c1C#N
remaining binding (ABL1 Q252H phosphorylated; cell-free assay; competition with immobilised ligand; 5 µM): 99%

O=C(c1ccc(Nc2ncc(Cl)c(-c3cc4ccccc4s3)n2)cc1)N1CCC(N2CCCC2)CC1
remaining binding (Tyrosine-protein kinase ABL1, phosphorylated (ABL1, Homo sapiens, UniProt P00519); binding; competition with immobilised ligand; 1 µM): 26%

CN(c1ccnc(CNc2nc(Nc3ccc4c(c3)CC(=O)N4)ncc2C(F)(F)F)n1)S(C)(=O)=O
remaining binding (Tyrosine-protein kinase ABL1, phosphorylated (ABL1, Homo sapiens, UniProt P00519, F317I); binding; 1 µM): 79%

Cc1cnc(Nc2ccc(C(=O)N3CCC(N4CCCC4)CC3)cc2)nc1-c1cc2ccccc2s1
remaining binding (ABL1 F317I non-phosphorylated; binding; competition with immobilised ligand; 1 µM): 100%

O=C(O)[C@@H]1[C@@H](Cn2nnc3ccccc3c2=O)CC[C@H]1C(=O)c1ccc(OCCC2CCOCC2)cc1
remaining binding (ABL1 F317I non-phosphorylated; binding; competition with immobilised ligand; 1 µM): 82%

CCN1CCN(Cc2ccc(C(=O)Nc3ccc(C)c(Oc4ccc5c(c4)CC(=O)N5)c3)cc2C(F)(F)F)CC1
remaining binding (ABL1 Q252H non-phosphorylated; binding; competition with immobilised ligand; 1 µM): 3%

Nc1c(C(=O)NCc2ccc(C(=O)NCCCC3CCCCC3)cc2)cnn1-c1ccccc1
remaining binding (ABL1 Q252H phosphorylated; cell-free assay; competition with immobilised ligand; 0.1 µM): 98%

C[C@H]1CCN(c2nccc(-c3cnn4ncccc34)n2)C1
remaining binding (Tyrosine-protein kinase ABL1 (ABL1, Homo sapiens, UniProt P00519, F317L); binding; 1 µM): 82%

COC(=O)Nc1nc2ccc(C(=O)c3ccccc3)cc2[nH]1
remaining binding (ABL1 E255K phosphorylated; cell-free assay; competition with immobilised ligand; 10 µM): 2.2%

CNC(=O)[C@@H]1CC[C@@H](n2c(-c3ccc4cnccc4c3)nc3ccc(C(=O)NCc4cccc(C(N)=O)c4)cc32)C1
remaining binding (Tyrosine-protein kinase ABL1, phosphorylated (ABL1, Homo sapiens, UniProt P00519, Y253F); binding; competition with immobilised ligand; 1 µM): 100%

c1cncc(-c2cccc(Nc3nccc(NC4CCCCC4)n3)c2)c1
remaining binding (ABL1 Q252H non-phosphorylated; binding; competition with immobilised ligand; 10 µM): 20%

CCS(=O)(=O)c1cc2cc(C[C@](O)(CC(C)(C)c3ccc(F)cc3C(N)=O)C(F)(F)F)[nH]c2cn1
remaining binding (ABL1 non-phosphorylated; cell-free assay; competition with immobilised ligand; 1 µM): 100%

C=CC(=O)N1CCC(C(=O)NCC(=O)N2CCN(c3nc(-c4cnc(N)nc4C(F)F)nc(N4CCOCC4)n3)CC2)CC1
remaining binding (ABL1 Q252H phosphorylated; binding; competition with immobilised ligand; 1 µM): 100%

COc1cnc(Nc2cccc(S(N)(=O)=O)c2)nc1N1CCN(c2ccccc2)C(=O)C1
remaining binding (Tyrosine-protein kinase ABL1, phosphorylated (ABL1, Homo sapiens, UniProt P00519, F317L); binding; competition with immobilised ligand; 1 µM): 97%

c1cnn2ncc(-c3ccnc(N4CCC45COC5)n3)c2c1
remaining binding (ABL1 non-phosphorylated; binding; 1 µM): 68%

CC(C)(C)c1ccc(-c2nc(CBr)nn2-c2cccc(O)c2)cc1
remaining binding (ABL1 non-phosphorylated; cell-free assay; competition with immobilised ligand; 10 µM): 82%

O=C(c1ccc(Nc2ncc(Cl)c(-c3ccc(Cl)s3)n2)cc1)N1CCC(N2CCCC2)CC1
remaining binding (ABL1 E255K phosphorylated; binding; competition with immobilised ligand; 1 µM): 4.3%

Cc1cnn2ncc(-c3ccnc(N(C)C)n3)c2c1
remaining binding (ABL1 Q252H; binding; 1 µM): 100%

Nc1ncc2c(n1)-c1c([nH]c3ccc(C#CC4CC4)cc13)CCCC2
remaining binding (ABL1 Q252H non-phosphorylated; binding; competition with immobilised ligand; 1 µM): 93%

CN(C)c1nccc(-c2cnc3ncccn23)n1
remaining binding (ABL1 T315I; binding; 1 µM): 52%

COc1cnc(Nc2cccc(S(N)(=O)=O)c2)nc1N1CCN(c2ccccc2)CC1
remaining binding (ABL1 Q252H phosphorylated; binding; competition with immobilised ligand; 1 µM): 72%

CC1CCCN1c1nccc(-c2cnn3ncccc23)n1 (stereo not shown)
remaining binding (ABL1 Q252H; binding; 1 µM): 97%

N#Cc1ccccc1CSc1nnc2c(n1)[nH]c1ccccc12
remaining binding (ABL1 non-phosphorylated; binding; competition with immobilised ligand; 10 µM): 86%

CN1CCN(c2ccc(Nc3nccc(-c4cccc([N+](=O)[O-])c4)n3)cc2C(F)(F)F)CC1
remaining binding (Tyrosine-protein kinase ABL1 (ABL1, Homo sapiens, UniProt P00519, E255K); binding; 10 µM): 5.8%

Cc1nc(Cc2cccc(C(F)(F)F)c2)sc1-c1ccc(C(N)=O)nc1
remaining binding (ABL1 Q252H phosphorylated; cell-free assay; competition with immobilised ligand; 1 µM): 100%

O=C(NCCCN1CCOCC1)c1ccc(Nc2nccc(-c3cc4ccccc4s3)n2)cc1
remaining binding (ABL1 Q252H non-phosphorylated; binding; competition with immobilised ligand; 1 µM): 34%

F[C@@H]1CCN(c2nccc(-c3cnn4ncccc34)n2)C1
remaining binding (ABL1 T315I; binding; 1 µM): 100%

O=C(Nc1c[nH]nc1C(=O)NC1CCNCC1)c1cc(F)cc(F)c1
remaining binding (ABL1 F317I non-phosphorylated; binding; competition with immobilised ligand; 1 µM): 100%

C[C@@H](c1ccc(-n2cnc3c(N)ncnc32)cc1)N1CCc2nn(C)c(Cc3ccccc3)c2C1=O
remaining binding (Tyrosine-protein kinase ABL1, non-phosphorylated (ABL1, Homo sapiens, UniProt P00519, T315I); binding; competition with immobilised ligand; 0.1 µM): 33%

N[C@@H]1CCN(c2nccc(-c3cnn4ncccc34)n2)C1
remaining binding (Tyrosine-protein kinase ABL1 (ABL1, Homo sapiens, UniProt P00519, M351T); binding; 1 µM): 100%

N#Cc1ccc(Nc2ccc3[nH]c(=O)[nH]c3c2)c(Cl)c1
remaining binding (Tyrosine-protein kinase ABL1, phosphorylated (ABL1, Homo sapiens, UniProt P00519, T315I); cell-free assay; competition with immobilised ligand; 1 µM): 93%

O=C(c1ccc(Nc2nccc(-c3cc4ccccc4s3)n2)cc1)N1CCC(N2CCCC2)CC1
remaining binding (ABL1 F317I non-phosphorylated; binding; competition with immobilised ligand; 1 µM): 92%

CCCCN(CCCC)C(=O)CN1C[C@H](c2cc(OC)c3c(c2)OCO3)[C@@H](C(=O)O)[C@@H]1CC(C)(C)CCC
remaining binding (ABL1 F317I non-phosphorylated; binding; competition with immobilised ligand; 1 µM): 98.5%

CN(C)c1nccc(-c2cnn3ncccc23)n1
remaining binding (Tyrosine-protein kinase ABL1 (ABL1, Homo sapiens, UniProt P00519, H396P); binding; 1 µM): 89%

O=C(NS(=O)(=O)c1ccc(NCC2CCOCC2)c([N+](=O)[O-])c1)c1ccc(N2CCN(Cc3ccc(C(F)(F)F)cc3-c3ccc(Cl)cc3)CC2)cc1Oc1cnc2[nH]ccc2c1
remaining binding (Tyrosine-protein kinase ABL1, phosphorylated (ABL1, Homo sapiens, UniProt P00519, H396P); cell-free assay; competition with immobilised ligand; 1 µM): 92%

O=C(NCC1CCOCC1)c1n[nH]cc1NC(=O)c1c(F)cccc1F
remaining binding (ABL1 F317I non-phosphorylated; binding; competition with immobilised ligand; 1 µM): 86%
